# In the library only some 1.4% were active in any assay of this set; here they are far more common.
# Cardio protect – modulators protecting cardiomyocytes from myocardial damage. H9c2 cardiomyocytes, H2O2 injury protection, ATPLite, 2 h. protection from H2O2 cell death, % at 20 µM. 360,000 compounds, 0.63% hits. AID 588492;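 active means compounds giving at least 50% protection of heart cells from peroxide-induced death in the single-dose screen, raw or plate-pattern-corrected value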
# MT1-MMP act inh – blocks activation of human MT1-MMP | P50281 | HT1080 RFP-PRO-GFP cells, GFP/RFP ratio fluorescence, overnight; percent of plate control window, DMSO zero | GFP/RFP ratio change, % at 20 µM | 360,000 compounds, 0.061% hits;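 active means GFP/RFP ratio change of at least 30% with cell ATP level not reduced by more than half and red fluorescence within 50% of control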
#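 system = RFP-PRO-GFP reporter HT1080 cells | dosing = 20 µM single dose, 1% DMSO | timing = overnight cell settling, then overnight compound exposure, 37 °C, 5% CO2 | read-out basis = GFP/RFP fluorescence ratio | controls = DMSO and RFP-L50D-GFP cell wells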
# Tn6 DDE FP – disrupts Tn6 cyclic peptide binding to fibrin D-Dimer-E complex; inhibition, % at 8.3 µM; AID 720509; 370,000 compounds, 0.21% hits; Fibrin DD(E) TRITC-Tn6 fluorescence polarization displacement;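 active means inhibition above a per-campaign cutoff: mean of compounds within control limits plus 3 SD, cut at about 15% in these data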
# Target sequence (P02675 whole entry, looked up): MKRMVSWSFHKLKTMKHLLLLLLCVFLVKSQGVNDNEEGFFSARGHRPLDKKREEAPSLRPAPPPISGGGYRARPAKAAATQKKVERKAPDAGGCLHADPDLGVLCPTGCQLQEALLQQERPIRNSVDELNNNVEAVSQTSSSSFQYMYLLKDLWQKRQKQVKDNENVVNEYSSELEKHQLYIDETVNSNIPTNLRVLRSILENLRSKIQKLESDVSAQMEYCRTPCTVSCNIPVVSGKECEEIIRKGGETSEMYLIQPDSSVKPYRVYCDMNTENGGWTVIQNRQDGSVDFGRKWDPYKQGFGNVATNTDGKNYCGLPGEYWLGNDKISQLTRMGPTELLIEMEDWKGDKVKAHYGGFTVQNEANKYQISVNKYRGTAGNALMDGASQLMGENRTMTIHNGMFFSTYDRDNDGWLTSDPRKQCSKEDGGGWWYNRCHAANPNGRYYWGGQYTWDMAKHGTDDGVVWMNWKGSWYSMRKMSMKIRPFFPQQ
# DAGLB inh – diacylglycerol lipase beta (human) inhibition; Q8NCG7; AID 504411; inhibition, % at 5.17 µM; HEK293T DAGLB membrane lysate, EnzChek fluorogenic substrate; 340,000 compounds, 0.059% hits; in the data active means inhibition above about 34%
# DDE Tn7 FP inh – inhibitors of Tn7 peptide binding to human fibrin DD(E). P02675. 370,000 compounds, 0.13% hits. inhibition, % at 8.3 µM. FP displacement of FITC-Tn7 peptide from fibrin DD(E); 0% = median of compound wells per plate;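 active means inhibition above the mean of compounds falling within the control limits plus 3 SD of them, cut at about 14% in these data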
#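 Assay system: Fibrin-DD(E) protein isolated from polymerized human fibrin clots; read-out basis: percent inhibition; medium: Tris/NaCl/CaCl2 buffer, pH 7.8; signal: FP measurement; incubation: 10 min plus 3 h, room temperature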
# H9c2 TAG inh – inhibitors of triacylglycerol accumulation; H9c2 cells, Nile Red lipid (TAG) fluorescence; cells loaded with 200 µM oleic acid; inhibition, % at 12.5 µM; 230,000 compounds, 0.66% hits; AID 651582;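 active means pattern-corrected inhibition of lipid staining of at least 50% with the nuclear-stain viability signal not falling by more than 50%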
# DDE Tn6 FP ctr – DD(E)-Tn6 binding inhibition, counter-screen. Fibrin DD(E), TRITC-Tn6 fluorescence polarization displacement; 0% = median of compound wells, not DMSO. shares compounds with Tn6 DDE FP. inhibition, % at 8.3 µM. 680 compounds, 2% hits;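 active means inhibition above the mean of test compounds lying between the control limits plus 3 SD of those, cut at about 14% in these data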
# Tn6 DDE conf – confirmation of inhibitors of Tn6 binding to human fibrin DD(E). shares compounds with Tn6 DDE FP. FP displacement of TRITC-Tn6 peptide from DD(E); 0% = per-plate median of test wells. inhibition, % at 8.3 µM. 680 compounds, 10% hits;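 active means inhibition above the mean of compounds lying within the control limits plus 3 SD, cut at about 16% in these data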
# Hits are given with their value; 0 = inactive; - = not tested or not shown; + = active, no number.
SMILES,Cardio protect,MT1-MMP act inh,Tn6 DDE FP,DAGLB inh,DDE Tn7 FP inh,H9c2 TAG inh,DDE Tn6 FP ctr,Tn6 DDE conf
CC(=O)N1CCCN(C(=O)c2ccc3nc(Cc4cccc(Cl)c4)oc3c2)CC1,0,0,0,0,0,0,-,-
O=C1CC(Nc2ccc(N3CCOCC3)cc2)C(=O)N1Cc1ccccc1 (centres undefined),0,0,20.2,0,0,-,0,0
CC[C@]12c3[nH]c4ccc(Cl)cc4c3CCN1C(=O)[C@@H](CC(=O)NC(C)(C)C)C[C@@H]2C(=O)N1CCN(C(=O)c2ccco2)CC1,0,0,15.8,0,0,0,0,0
COc1ccccc1CCn1cnc(-c2ccc(F)cc2)c1CC(C)C,-,-,0,-,0,-,-,-
COc1cc(/C=N/n2c(C)nc3ccccc3c2=O)ccc1O,0,0,0,0,0,-,-,-
COCCN(C(=O)CNC(=O)c1ccco1)C(C(=O)NC1CCCC1)c1ccc(F)cc1 (centres undefined),0,0,0,0,0,-,-,-
COc1ccccc1CN1CC(C(=O)NCCc2ccc(C)o2)CCC1=O (centres undefined),0,0,20.2,0,0,-,0,0
CC(C)(C)c1cc[n+](-c2[nH]c(=O)sc2/C=N/N=C(\[O-])c2cccnc2)cc1,0,0,0,0,0,-,-,-
C[C@H]1CCCN1c1ccc2c(c1)O[C@H]1CCN(C1)S2(=O)=O,-,-,0,-,0,-,-,-
O=C(CCN1CCOCC1)N1CCCC(Nc2ccc(F)cc2)C1 (centres undefined),0,0,15,0,0,-,0,0
CN(Cc1ccccc1)c1nc(-c2ccc([N+](=O)[O-])cc2)nc2ccccc12,0,0,0,0,0,0,-,-
COc1ccc(/C=N/NC(=O)CCn2nc(C)cc2C)cc1O,0,0,0,0,0,0,-,-
CCOC(=O)C1CCN(c2cc3c(cc2NC(=O)c2ccccc2F)n(C)c(=O)n3C)CC1,0,0,0,0,0,-,-,-
CN(CC(=O)Nc1ccc(Cl)c(C(F)(F)F)c1)C(=O)CCCc1nc2ccccc2c(=O)[nH]1,0,0,0,0,0,0,-,-
Cc1nn(-c2ccccc2)c2c1C(c1ccc([N+](=O)[O-])cc1)C(C#N)=C(N)O2 (centres undefined),0,0,16,0,0,-,0,0
CC(=O)Nc1ccc(NC(=O)COC(=O)c2ccc([N+](=O)[O-])o2)cc1,0,0,0,0,0,0,-,-
CCN(c1ccccc1)S(=O)(=O)c1cc(C(=O)NCC(c2ccc(OC)cc2)N(C)C)ccc1C (centres undefined),0,0,16.6,0,0,0,0,0
COC(=O)C[C@@H]1CC[C@@H]2[C@@H](COc3ccc(NC(=O)Nc4cccc(Cl)c4)cc3C(=O)N2C)O1,-,-,0,-,0,-,-,-
CCOc1ccccc1-c1cc(C(=O)N/N=C/c2cccnc2)c2ccccc2n1,0,0,0,0,0,0,-,-
C/C=C/C(=O)N1CC2(CC(c3cccc(NC(=O)/C(C)=C/C)c3)=NO2)C[C@H]1C(N)=O (some centres undefined),0,0,16.9,0,0,0,0,0
COc1cccc(NC(=O)c2cc3ccccc3cc2OC)c1,0,0,15,0,0,-,0,0
CC(=O)c1ccc(NC(=S)NCCc2ccc(S(N)(=O)=O)cc2)cc1,0,0,15.3,0,0,0,0,0
COc1cc(OC)c(C2C(C(=O)N3CCOCC3)=C(C)NC3=C2C(=O)CC(C)(C)C3)cc1OC (centres undefined),0,0,17,0,0,0,0,0
Cc1nc2ccccc2n1-c1nc(-c2ccco2)cc(C(F)(F)F)n1,0,0,18,0,0,-,0,0
CC(C)(C)C(=O)Nc1ccc(S(=O)(=O)N2CCC(c3nc4ccccc4[nH]3)CC2)cc1,0,0,18.3,0,0,0,0,0
SMILES,Cardio protect,MT1-MMP act inh,Tn6 DDE FP,DAGLB inh,DDE Tn7 FP inh,H9c2 TAG inh,DDE Tn6 FP ctr,Tn6 DDE conf
Cc1ncc(CO)c2c1Oc1nc(-c3ccccc3)nc(SCC(=O)N3CCOCC3)c1C2,0,0,0,0,0,-,-,-
Cc1ccc(CNc2ccc3nnc(-c4ccccc4)n3n2)cc1,0,0,0,0,0,0,-,-
O=C(O)Cn1nc(-c2ccc(F)cc2)oc1=O,0,0,0,0,0,0,-,-
N#Cc1ccc(/C=C2\CC3(OC(=O)c4ccco4)CCCN2C3)cc1 (centres undefined),-,-,0,-,0,-,-,-
Cc1ccccc1Cn1cc(COC(=O)NCCc2ccccc2)nn1,-,-,0,-,0,-,-,-
Cc1cc(N=CC2=C(O)CC(C)(C)CC2=O)no1,0,0,0,0,0,-,-,-
CC(C)c1ccc(N2C(=O)/C(=C/N(C)C)SC2=S)cc1,0,0,42.9,0,0,0,0,0
CCOC(=O)CSc1nc2sc3c(c2c(=O)[nH]1)CC(C)(CC)OC3 (centres undefined),0,0,0,0,0,0,-,-
COc1ccccc1Oc1ccc(S(=O)(=O)NCc2ccccn2)cc1,0,0,15,0,0,-,0,0
COc1ccc(-c2nnc3sc(-c4ccco4)nn23)cc1OC,58.1,0,15.3,0,0,0,0,0
COc1ccc(C(CNC(=O)C(=O)NC2CCCCC2)N2CCN(C)CC2)cc1 (centres undefined),0,0,16,0,0,0,0,0
N#CCC[C@H]1CC[C@]2(CCCN(C(=O)C3CCCC3)C2)O1,-,-,0,-,0,-,-,-
O=c1ccc2c(-c3ccccc3)c3ccc(O)cc3oc-2c1,0,0,68.1,0,0,-,53.3,38.2
COc1cccc(CNC(=O)C2=C(C)C(=O)OC23CCC(C)CC3)c1 (centres undefined),0,0,19.1,0,0,0,0,0
O=C1Cc2ccccc2C(=O)N1,-,0,0,-,0,-,-,-
CN(C)N1C(N)=C(C#N)C(c2ccc3c(c2)OCO3)C2=C1CCCC2=O (centres undefined),0,0,15,0,0,-,0,0
